Published values from different studies.
Protocols differ between the studies behind these lines. Converted amounts (≈) assume the structure as drawn.

| Structure (SMILES) | organism | test | system | conditions | measurement | result |
| --- | --- | --- | --- | --- | --- | --- |
| CN1CCN(c2ncc(-c3ccc4nncc(Nc5ncccn5)c4c3)cn2)CC1 | Leishmania major | parasite growth |  | intracellular, amastigote | EC50 | > 25 µM |
| CC1(C)S[C@@H]2[C@H](NC(=O)[C@H](N)c3ccccc3)C(=O)N2[C@H]1C(=O)O | Enterococcus faecalis | microbial growth |  | clinical isolate | MIC90 | > 128 µg/mL |
| C/C(=N\NC(=O)/N=C(\C)c1c(O)c2ccccc2oc1=O)c1c(O)c2ccccc2oc1=O | Aspergillus glaucus | microbial growth, broth dilution |  | 48 h | MIC | 125 µg/mL |
| CN[C@H](CC(C)C)C(=O)N[C@H]1C(=O)N[C@@H](CC(N)=O)C(=O)N[C@H]2C(=O)N[C@H]3C(=O)N[C@H](C(=O)N[C@H](C(=O)O)c4cc(O)cc(O)c4-c4cc3ccc4O)[C@H](O)c3ccc(c(Cl)c3)Oc3cc2cc(c3O[C@@H]2O[C@H](CO)[C@@H](O)[C@H](O)[C@H]2O[C@H]2C[C@](C)(N)[C@H](O)[C@H](C)O2)Oc2ccc(cc2Cl)[C@H]1O | Enterococcus faecalis | microbial growth, broth dilution |  | clinical isolate | MIC90 | 2 µg/mL (≈ 1.38 µM) |
| [H]/N=C(\N/C(=N/[H])NCCCCCCNC(=N)NC(=N)Nc1ccc(Cl)cc1)Nc1ccc(Cl)cc1 | Enterococcus faecalis | microbial growth |  |  | MIC | 4 µM |
| Cc1ccc(Nc2cnnc3ccc(-c4ccc(N5CCCN(C)CC5)cc4)cc23)cn1 | Leishmania major | parasite growth |  | intracellular, amastigote | EC50 | > 4.7 µM |
| C/C(=N\C(=N)/N=C(\C)c1c(O)c2ccccc2oc1=O)c1c(O)c2ccccc2oc1=O | Aspergillus glaucus | microbial growth, broth dilution |  | 48 h | MIC | 125 µg/mL |
| CN1CCCN(c2ncc(-c3ccc4nncc(Nc5cnccn5)c4c3)cn2)CC1 | Leishmania major | parasite growth |  | intracellular, amastigote | EC50 | > 24 µM |
| COc1c(N2C[C@@H]3CCCN[C@@H]3C2)c(F)cc2c(=O)c(C(=O)O)cn(C3CC3)c12 | Enterococcus faecalis | microbial growth, agar dilution | ATCC29212 |  | MIC | 8 µg/mL |
| CNC(=S)NN=Cc1ccc(C)cc1 | Leishmania major | parasite growth | J774.A1 | 72 h, intracellular, amastigote | IC50 | 1110 µM |
| CC[C@H]1OC(=O)[C@H](C)[C@@H](O[C@H]2C[C@@](C)(OC)[C@@H](O)[C@H](C)O2)[C@H](C)[C@@H](O[C@@H]2O[C@H](C)C[C@H](N(C)C)[C@H]2O)[C@](C)(O)C[C@@H](C)/C(=N\OCOCCOC)[C@H](C)[C@@H](O)[C@]1(C)O | Enterococcus faecalis | microbial growth |  | clinical isolate | MIC90 | > 128 µg/mL |
| CNC(=S)NN=Cc1ccc(OC)c(OC)c1 | Leishmania major | parasite growth | J774.A1 | 72 h, intracellular, amastigote | IC50 | 60 µM |
| C/C(=N\C(=S)/N=C(\C)c1c(O)c2ccccc2oc1=O)c1c(O)c2ccccc2oc1=O | Aspergillus glaucus | microbial growth, broth dilution |  | 48 h | MIC | 31.2 µg/mL |
| CNC(=S)NN=Cc1ccc(OC)cc1 | Leishmania major | parasite growth, MTT |  | 72 h, promastigote | IC50 | 26.7 µM |
| OC(Cn1cncn1)(Cn1cncn1)c1ccc(F)cc1F | Aspergillus fumigatus | microbial growth, broth dilution |  |  | MIC | 4 µg/mL |
| CNC(=S)NN=Cc1ccc([N+](=O)[O-])cc1 | Leishmania major | parasite growth, MTT |  | 72 h, promastigote | IC50 | 160 µM |
| COc1ccc(Nc2cnnc3cc(-c4cnc(N5CCN(C)CC5)nc4)ccc23)cc1Cl | Leishmania major | parasite growth |  | intracellular, amastigote | EC50 | > 2.2 µM |
| C[C@@H]1[C@H](O)[C@@H](C)/C=C/C=C/C=C/C=C/C=C/C=C/C=C/[C@H](O[C@@H]2O[C@H](C)[C@@H](O)[C@H](N)[C@@H]2O)C[C@@H]2O[C@](O)(C[C@@H](O)C[C@@H](O)[C@H](O)CC[C@@H](O)C[C@@H](O)CC(=O)O[C@H]1C)C[C@H](O)[C@H]2C(=O)O | Leishmania major | parasite growth | J774.A1 | 72 h, intracellular, amastigote | IC50 | 17.5 µM |
| CN1CCN(c2ccc(-c3ccc4nncc(Nc5cnccn5)c4c3)cc2)CC1 | Leishmania major | parasite growth |  | intracellular, amastigote | EC50 | > 13 µM |
